# Experiments:
# Giardia intestinalis = assay: Antiparasitic activity against Giardia lamblia WB trophozoites after 24 to 48 hrs by CellTiter-Glo luminescent cell viability assay; settings: Giardia duodenalis
# Entamoeba histolytica = assay: Antiparasitic activity against Entamoeba histolytica HM-1:IMSS trophozoites after 24 to 48 hrs by CellTiter-Glo luminescent cell viability assay; format: functional, organism-based
# Procedure, shortened: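 Axenic trophozoites were kept in TYI-S-33 with penicillin (100 U/mL) and streptomycin (100 µg/mL) and harvested in log phase. 5000 parasites per well were exposed to a final 8-point two-fold series of 0.39–50 µM, from 10 mM DMSO stocks. Plates were incubated 24–48 h at 37 °C under anaerobic conditions. ATP luminescence viability was read in triplicate. Percent inhibition is given at the highest concentration tested.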
# Clostridioides difficile = assay: Antibacterial activity against Clostridium difficile 630 ATCC BAA-1382 by broth microdilution assay; format: functional
# Procedure, shortened: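 Broth microdilution run essentially per an earlier report. MIC taken as the lowest concentration with no visible growth. Replicates typically agreed within one 2-fold dilution. The median MIC is reported, with a range where the median fell between two tested concentrations.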
# [1] = test system: Mycobacterium tuberculosis; assay: Antibacterial activity against non-replicating Mycobacterium tuberculosis H37Rv after 5 days under hypoxic condition by resazurin dye-based fluorescence assay; format: functional; settings: 120 h
# Procedure, shortened: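 Same H37Rv inoculum (OD600 0.001, ~2 x 10^4 CFU/mL) in 7H9S with serially diluted compound. Plates held 5 days at 0.1% oxygen, then resazurin plus Tween-80 added.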
# [2] = test system: Mycobacterium tuberculosis; assay: Antibacterial activity against Mycobacterium tuberculosis H37Rv after 5 days under normoxic condition by resazurin dye-based fluorescence assay; format: functional, organism-based
# Procedure, shortened: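 H37Rv grown in 7H9/ADC/glycerol/Tyloxapol to mid-exponential phase, diluted to OD600 0.001 (~2 x 10^4 CFU/mL) in 7H9S with serially diluted compound. Incubated 5 days at 37 °C, then resazurin and Tween-80 added. Fluorescence (ex 530/em 590 nm) read after 24 h, normalised to no-drug and no-bacteria wells.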
# [3] = test system: Trypanosoma brucei brucei; assay: Antiparasitic activity against bloodstream form of Trypanosoma brucei brucei strain 427 after 48 hrs by resazurin dye-based assay; format: functional, organism-based; settings: strain 427, 48 h
Compound,IC50 (Giardia intestinalis),IC50 (Entamoeba histolytica; read-out: IC50),MIC (Clostridioides difficile),MIC [1],IC50 (Giardia intestinalis; read-out: pIC50 (converted)),IC50 (Entamoeba histolytica; read-out: pIC50 (converted)),MIC [2],IC50 ([3]; read-out: IC50),IC50 ([3]; read-out: pIC50 (converted))
O=C(NCc1cccc(OC(F)(F)F)c1)c1ncc([N+](=O)[O-])[nH]1,0.2 to 0.5 µM,2.2 to 4.5 µM,4 to 16 µg/mL,> 32 µg/mL,,,,,
O=C(NCc1ccc(F)cc1)c1ncc([N+](=O)[O-])[nH]1,0.2 to 0.5 µM,2.2 to 4.5 µM,4 to 16 µg/mL,> 32 µg/mL,,,,,
O=c1c2nc([N+](=O)[O-])cn2ccn1Cc1ccccc1,,,> 64 µg/mL,,,,,,
Cc1ccc(Cn2c(C)cn3cc([N+](=O)[O-])nc3c2=O)cc1,4.4 µM,10 µM,,> 32 µg/mL,3.98 µM,10 µM,>32 µg/mL,0.56 µM,0.501 µM
CNC(=O)c1nc([N+](=O)[O-])cn1Cc1ccc(OC(F)(F)F)cc1,2.7 to 7.5 µM,10 to 45 µM,16 to 64 µg/mL,> 32 µg/mL,,,,,
Cc1nc(OCc2cccc(OC(F)(F)F)c2)c2nc([N+](=O)[O-])cn2c1C,3.9 µM,27 µM,,> 32 µg/mL,3.98 µM,25.1 µM,>32 µg/mL,1.4 µM,1.26 µM
CN(C)C(=O)c1nc([N+](=O)[O-])cn1Cc1ccc(OC(F)(F)F)cc1,2.7 to 7.5 µM,10 to 45 µM,16 to 64 µg/mL,> 32 µg/mL,,,,,
NC(=O)c1nc([N+](=O)[O-])cn1Cc1ccc(F)cc1,4.1 to 50 µM,> 25 µM,> 64 µg/mL,> 32 µg/mL,,,,,
Cc1ccc(COc2nc(C)c(C)n3cc([N+](=O)[O-])nc23)cc1,5.8 µM,> 50 µM,,> 32 µg/mL,6.31 µM,> 50.1 µM,>32 µg/mL,2.2 µM,2.51 µM
Cc1ccc(COc2nc(C)cn3cc([N+](=O)[O-])nc23)cc1,5.7 µM,30 µM,,,6.31 µM,31.6 µM,,,
Cc1[nH]c(=O)c2nc([N+](=O)[O-])cn2c1C,50 µM,> 50 µM,,> 32 µg/mL,50.1 µM,> 50.1 µM,>32 µg/mL,2.6 µM,2.51 µM
Cc1cn2cc([N+](=O)[O-])nc2c(=O)[nH]1,50 µM,> 50 µM,,> 32 µg/mL,50.1 µM,> 50.1 µM,>32 µg/mL,3.6 µM,3.98 µM
CC(=O)OCCOc1nc(-c2ccccc2)cn2cc([N+](=O)[O-])nc12,1.9 µM,> 50 µM,,> 32 µg/mL,2 µM,> 50.1 µM,,1.5 µM,1.58 µM
O=C(NCc1ccccc1)c1nc([N+](=O)[O-])c[nH]1,0.2 to 0.5 µM,2.2 to 4.5 µM,4 to 16 µg/mL,> 32 µg/mL,,,,,
Cc1cn2cc([N+](=O)[O-])nc2c(OCc2ccccc2OC(F)(F)F)n1,5.7 µM,> 50 µM,,> 32 µg/mL,6.31 µM,> 50.1 µM,>32 µg/mL,1.2 µM,1.26 µM
NNC(=O)c1nc([N+](=O)[O-])cn1Cc1ccc(OC(F)(F)F)cc1,2.7 to 7.5 µM,10 to 45 µM,16 to 64 µg/mL,> 32 µg/mL,,,,,
CCOC(=O)c1nc([N+](=O)[O-])cn1Cc1ccc(OC(F)(F)F)cc1,2.7 to 7.5 µM,10 to 45 µM,16 to 64 µg/mL,> 32 µg/mL,,,,,
O=[N+]([O-])c1cn2cc(-c3ccccc3)nc(OCCO)c2n1,5.2 µM,> 50 µM,,> 32 µg/mL,5.01 µM,> 50.1 µM,,1.1 µM,1 µM
Cc1cn2cc([N+](=O)[O-])nc2c(=O)n1Cc1ccccc1OC(F)(F)F,3.3 µM,9.1 µM,,> 32 µg/mL,3.16 µM,10 µM,>32 µg/mL,2.1 µM,2 µM
Cc1ccc(Cn2cc([N+](=O)[O-])nc2C(N)=O)cc1,4.1 to 50 µM,> 25 µM,> 64 µg/mL,> 32 µg/mL,,,,,
NC(=O)c1nc([N+](=O)[O-])cn1Cc1cccc(OC(F)(F)F)c1,4.1 to 50 µM,> 25 µM,> 64 µg/mL,> 32 µg/mL,,,,,
Cc1nc(OCc2ccccc2OC(F)(F)F)c2nc([N+](=O)[O-])cn2c1C,> 50 µM,> 50 µM,,> 32 µg/mL,> 50.1 µM,> 50.1 µM,>32 µg/mL,1.9 µM,2 µM
Cc1ncc([N+](=O)[O-])n1CCO [METRONIDAZOLE],7.2 µM,4.3 µM,0.5 µg/mL,> 32 µg/mL,7.94 µM,3.98 µM,,> 40 µM,> 39.8 µM
Cc1cn2cc([N+](=O)[O-])nc2c(=O)n1CCO,> 50 µM,> 50 µM,,> 32 µg/mL,> 50.1 µM,> 50.1 µM,,4.6 µM,5.01 µM
Cc1ccc(CNC(=O)c2nc([N+](=O)[O-])c[nH]2)cc1,0.2 to 0.5 µM,2.2 to 4.5 µM,4 to 16 µg/mL,> 32 µg/mL,,,,,
NC(=O)c1nc([N+](=O)[O-])cn1Cc1ccccc1,4.1 to 50 µM,> 25 µM,> 64 µg/mL,> 32 µg/mL,,,,,
Cc1c(C)n2cc([N+](=O)[O-])nc2c(=O)n1Cc1ccccc1OC(F)(F)F,5.3 µM,18 µM,,> 32 µg/mL,5.01 µM,20 µM,>32 µg/mL,0.78 µM,0.794 µM
Cc1cn2cc([N+](=O)[O-])nc2c(=O)n1Cc1cccc(OC(F)(F)F)c1,2.8 µM,16 µM,,> 32 µg/mL,2.51 µM,15.8 µM,>32 µg/mL,1.1 µM,1.26 µM
NC(=O)c1nc([N+](=O)[O-])cn1Cc1ccc(OC(F)(F)F)cc1,4.1 to 50 µM,> 25 µM,> 64 µg/mL,> 32 µg/mL,,,,,

# From ChEMBL document CHEMBL4382237, “Design, Synthesis, and Biological Evaluation of 2-Nitroimidazopyrazin-one/-es with Antitubercular and Antiparasitic Activity” (J Med Chem, 2018)
